# Assay results: ChEMBL document CHEMBL3992547, “Antimicrobial activity of rhodanine-3-acetic acid derivatives” (Bioorg Med Chem, 2017)
# Activity calls are given as the source filed them. The calls are words filed in the database; no cut-off is given here.
# Tests used:
# Pichia kudriavzevii = experiment: Antifungal activity against Candida krusei E28 after 24 to 48 hrs hrs by microdilution broth assay; assay type: functional
# Summary of the method: (§1)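 Broth microdilution per CLSI M27-A3 and M38-A2 in RPMI 1640 with glutamine, buffered to pH 7.0 with MOPS. Compounds are diluted in DMSO. Final inoculum is 5 × 10³ CFU/mL for yeasts and 0.5–5 × 10⁴ CFU/mL for moulds. Plates are incubated in the dark at 35 °C in humid air and read visually and/or at 540 nm after 24 and 48 h. MIC is ≥80% growth reduction (IC₈₀) for yeasts and ≥50% (IC₅₀) for filamentous fungi.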
# Staphylococcus aureus [1] = experiment: Antibacterial activity against Staphylococcus aureus CCM 4516/08 incubated for 48 hrs under dark condition by microdilution broth assay; assay type: functional; conditions: CCM 4516/08, 48 h
# Summary of the method: (§2)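 Broth microdilution per M07-A07, modified, in Mueller-Hinton broth adjusted to pH 7.4 (±0.2). Inoculum is prepared in sterile water to McFarland 0.5 (1.5 × 10⁸ CFU/mL). Plates are incubated in the dark at 35 °C in humid air. MIC is read after 24 and 48 h as at least 95% growth reduction versus control (IC₉₅).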
# Lichtheimia corymbifera = experiment: Antifungal activity against Absidia corymbifera 272 after 24 to 48 hrs hrs by microdilution broth assay; assay type: functional; summary of the method: as §1
# Mycobacterium kansasii [2] = experiment: Antimycobacterial activity against Mycobacterium kansasii isolate 235/80 after 7 days by micromethod; assay type: functional; conditions: isolate 235/80, 168 h
# Staphylococcus aureus [3] = experiment: Antibacterial activity against Staphylococcus aureus CCM 4516/08 incubated for 24 hrs under dark condition by microdilution broth assay; assay type: functional; conditions: CCM 4516/08, 24 h; summary of the method: as §2
# Candida albicans [4] = experiment: Antifungal activity against Candida albicans ATCC 44859 after 48 hrs by microdilution broth assay; assay type: functional; conditions: ATCC 44859, 48 h; summary of the method: as §1
# Staphylococcus aureus [5] = experiment: Antibacterial activity against methicillin-resistant Staphylococcus aureus H 5996/08 incubated for 24 hrs under dark condition by microdilution broth assay; assay type: functional; conditions: H 5996/08, 24 h
# Summary of the method: (§3)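 Microdilution broth method modified per M07-A07, in Mueller-Hinton broth adjusted to pH 7.4 (±0.2). Inoculum made in sterile water to 0.5 McFarland (1.5 × 10⁸ CFU/mL). Plates incubated in the dark at 35 °C in a humid atmosphere, with reads at 24 and 48 h. MIC taken as at least 95% growth reduction (IC₉₅) versus control.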
# Aspergillus fumigatus [6] = experiment: Antifungal activity against Aspergillus fumigatus 231 after 24 hrs by microdilution broth assay; assay type: functional; conditions: Aspergillus fumigatus, 231, 24 h; summary of the method: as §1
# [7] = system: Trichophyton mentagrophytes; experiment: Antifungal activity against Trichophyton mentagrophytes 445 after 72 hrs by microdilution broth assay; assay type: functional; conditions: Trichophyton mentagrophytes, 445, 72 h
# Summary of the method: (§4)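 Broth microdilution per CLSI M38-A2 in RPMI 1640 with glutamine, buffered to pH 7.0 with MOPS, with DMSO as diluent. Final inoculum is 0.5–5 × 10⁴ CFU/mL. Plates are incubated in the dark at 35 °C in humid air and read visually and/or at 540 nm after 72 and 120 h. MIC is at least 50% growth reduction versus control.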
# Trichosporon asahii [8] = experiment: Antifungal activity against Trichosporon asahii 1188 after 24 hrs by microdilution broth assay; assay type: functional; conditions: Trichosporon asahii, 1188, 24 h; summary of the method: as §1
# Mycobacterium kansasii [9] = experiment: Antimycobacterial activity against Mycobacterium kansasii isolate 6509/96 after 21 days by micromethod; assay type: functional; conditions: isolate 6509/96, 504 h
# Pseudomonas aeruginosa = experiment: Antibacterial activity against Pseudomonas aeruginosa CCM 1961 up to 500 uM incubated for 24 to 48 hrs under dark condition by microdilution broth assay; assay type: functional; summary of the method: as §2
# Staphylococcus aureus [10] = experiment: Antibacterial activity against methicillin-resistant Staphylococcus aureus H 5996/08 incubated for 48 hrs under dark condition by microdilution broth assay; assay type: functional; conditions: H 5996/08, 48 h; summary of the method: as §3
# Escherichia coli [11] = experiment: Antibacterial activity against Escherichia coli CCM 4517 incubated for 24 hrs under dark condition by microdilution broth assay; assay type: functional; conditions: CCM 4517, 24 h; summary of the method: as §2
# Candida tropicalis [12] = experiment: Antifungal activity against Candida tropicalis 156 after 24 hrs by microdilution broth assay; assay type: functional; conditions: Candida tropicalis, 156, 24 h; summary of the method: as §1
# Nakaseomyces glabratus [13] = experiment: Antifungal activity against Candida glabrata 20/I after 24 hrs by microdilution broth assay; assay type: functional; summary of the method: as §1
# Candida albicans [14] = experiment: Antifungal activity against Candida albicans ATCC 44859 after 24 hrs by microdilution broth assay; assay type: functional; conditions: ATCC 44859, 24 h; summary of the method: as §1
# Klebsiella pneumoniae [15] = experiment: Antibacterial activity against ESBL positive Klebsiella pneumoniae J 14368/08 up to 500 uM incubated for 24 to 48 hrs under dark condition by microdilution broth assay; assay type: functional; summary of the method: as §2
# [16] = Solubility of the compound in Sula's semisynthetic medium up to 1 mM; assay type: physicochemical
# Mycobacterium kansasii [17] = experiment: Antimycobacterial activity against Mycobacterium kansasii isolate 6509/96 after 14 days by micromethod; assay type: functional; conditions: isolate 6509/96, 336 h
# Enterococcus [18] = experiment: Antibacterial activity against Enterococcus sp. J 14365/08 incubated for 48 hrs under dark condition by microdilution broth assay; conditions: J 14365/08, 48 h
# Klebsiella pneumoniae [19] = experiment: Antibacterial activity against Klebsiella pneumoniae D 11750/08 up to 500 uM incubated for 24 to 48 hrs under dark condition by microdilution broth assay; assay type: functional; summary of the method: as §2
# Mycobacterium kansasii [20] = experiment: Antimycobacterial activity against Mycobacterium kansasii isolate 6509/96 after 7 days by micromethod; assay type: functional; conditions: isolate 6509/96, 168 h
# [21] = system: Mycobacterium tuberculosis; experiment: Antimycobacterial activity against Mycobacterium tuberculosis H37Rv 331/88 measured after 14 days by micromethod; assay type: functional; conditions: H37Rv 331/88, 336 h
# [22] = system: Trichophyton mentagrophytes; experiment: Antifungal activity against Trichophyton mentagrophytes 445 after 120 hrs by microdilution broth assay; assay type: functional; conditions: Trichophyton mentagrophytes, 445, 120 h; summary of the method: as §4
# [23] = system: Staphylococcus epidermidis; experiment: Antibacterial activity against Staphylococcus epidermidis H 6966/08 incubated for 24 hrs under dark condition by microdilution broth assay; assay type: functional; conditions: H 6966/08, 24 h; summary of the method: as §2
# Mycobacterium avium [24] = experiment: Antimycobacterial activity against Mycobacterium avium 330/88 measured after 14 days by micromethod; assay type: functional; conditions: 330/88, 336 h
# Aspergillus fumigatus [25] = experiment: Antifungal activity against Aspergillus fumigatus 231 after 48 hrs by microdilution broth assay; assay type: functional; conditions: Aspergillus fumigatus, 231, 48 h; summary of the method: as §1
# Mycobacterium avium [26] = experiment: Antimycobacterial activity against Mycobacterium avium 330/88 measured after 21 days by micromethod; assay type: functional; conditions: 330/88, 504 h
# Trichosporon asahii [27] = experiment: Antifungal activity against Trichosporon asahii 1188 after 48 hrs by microdilution broth assay; assay type: functional; conditions: Trichosporon asahii, 1188, 48 h; summary of the method: as §1
# Mycobacterium kansasii [28] = experiment: Antimycobacterial activity against Mycobacterium kansasii isolate 235/80 after 14 days by micromethod; assay type: functional; conditions: isolate 235/80, 336 h
# [29] = system: Mycobacterium tuberculosis; experiment: Antimycobacterial activity against Mycobacterium tuberculosis H37Rv 331/88 measured after 21 days by micromethod; assay type: functional; conditions: H37Rv 331/88, 504 h
# Escherichia coli [30] = experiment: Antibacterial activity against Escherichia coli CCM 4517 incubated for 48 hrs under dark condition by microdilution broth assay; assay type: functional; conditions: CCM 4517, 48 h; summary of the method: as §2
# Nakaseomyces glabratus [31] = experiment: Antifungal activity against Candida glabrata 20/I after 48 hrs by microdilution broth assay; assay type: functional; summary of the method: as §1
# [32] = system: Staphylococcus epidermidis; experiment: Antibacterial activity against Staphylococcus epidermidis H 6966/08 incubated for 48 hrs under dark condition by microdilution broth assay; assay type: functional; conditions: H 6966/08, 48 h; summary of the method: as §2
# Mycobacterium kansasii [33] = experiment: Antimycobacterial activity against Mycobacterium kansasii isolate 235/80 after 21 days by micromethod; assay type: functional; conditions: isolate 235/80, 504 h
# Enterococcus [34] = experiment: Antibacterial activity against Enterococcus sp. J 14365/08 incubated for 24 hrs under dark condition by microdilution broth assay; conditions: J 14365/08, 24 h
# Candida tropicalis [35] = experiment: Antifungal activity against Candida tropicalis 156 after 48 hrs by microdilution broth assay; assay type: functional; conditions: Candida tropicalis, 156, 48 h; summary of the method: as §1
SMILES,Activity (Pichia kudriavzevii),Activity (Lichtheimia corymbifera),MIC (Mycobacterium kansasii [2]),MIC80 (Candida albicans [4]),MIC50 (Aspergillus fumigatus [6]),MIC50 [7],MIC80 (Trichosporon asahii [8]),MIC (Mycobacterium kansasii [9]),Activity (Pseudomonas aeruginosa),MIC80 (Candida tropicalis [12]),MIC80 (Nakaseomyces glabratus [13]),MIC80 (Candida albicans [14]),Activity (Klebsiella pneumoniae [15]),solubility [16],MIC (Mycobacterium kansasii [17]),Activity (Klebsiella pneumoniae [19]),MIC (Mycobacterium kansasii [20]),MIC [21],MIC50 [22],MIC (Mycobacterium avium [24]),further results
CC(=O)Oc1ccccc1/C=C1\SC(=S)N(CC(=O)O)C1=O,inactive,inactive,62.5 µM,> 500 µM,> 500 µM,250 µM,> 500 µM,62.5 µM,inactive,> 500 µM,> 500 µM,> 500 µM,inactive,Soluble,62.5 µM,inactive,62.5 µM,32 µM,500 µM,62.5 µM,MIC95 (Staphylococcus aureus [1]): 62.5 µM; MIC95 (Staphylococcus aureus [3]): 62.5 µM; MIC95 (Staphylococcus aureus [5]): 62.5 µM; MIC95 (Staphylococcus aureus [10]): 62.5 µM; MIC95 (Escherichia coli [11]): > 500 µM; MIC95 (Enterococcus [18]): 125 µM; MIC95 [23]: 31.2 µM; MIC50 (Aspergillus fumigatus [25]): > 500 µM; MIC (Mycobacterium avium [26]): 62.5 µM; MIC80 (Trichosporon asahii [27]): > 500 µM; MIC (Mycobacterium kansasii [28]): 62.5 µM; MIC [29]: 32 µM; MIC95 (Escherichia coli [30]): > 500 µM; MIC80 (Nakaseomyces glabratus [31]): > 500 µM; MIC95 [32]: 31.2 µM; MIC (Mycobacterium kansasii [33]): 62.5 µM; MIC95 (Enterococcus [34]): 62.5 µM; MIC80 (Candida tropicalis [35]): > 500 µM
O=C(CN1C(=O)CSC1=S)Oc1ccc(Cl)cc1,inactive,inactive,250 µM,> 500 µM,> 500 µM,500 µM,> 500 µM,500 µM,inactive,> 500 µM,> 500 µM,> 500 µM,inactive,Soluble,500 µM,inactive,250 µM,250 µM,500 µM,1000 µM,MIC50 (Aspergillus fumigatus [25]): > 500 µM; MIC (Mycobacterium avium [26]): 1000 µM; MIC80 (Trichosporon asahii [27]): > 500 µM; MIC (Mycobacterium kansasii [28]): 500 µM; MIC [29]: 500 µM; MIC80 (Nakaseomyces glabratus [31]): > 500 µM; MIC (Mycobacterium kansasii [33]): 1000 µM; MIC80 (Candida tropicalis [35]): > 500 µM
